Results taken from ChEMBL document CHEMBL3861959, “Synthesis and antiproliferative evaluation of novel 2-(4H-1,2,4-triazole-3-ylthio)acetamide derivatives as inducers of apoptosis in cancer cells” (Eur J Med Chem, 2016).
≈ marks a conversion by molar mass, not a printed value.

Columns and labels:
[1] = Cytotoxicity against human MT4 cells assessed as decrease in cell viability after 5 days by MTT assay; format: toxicity, cell-based
In short: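 MT-4 cells in mock-infected wells of the anti-HIV MTT setup. Compounds in serial five-fold dilutions in triplicate, cells at 6 × 10^5 cells/mL. Absorbance at 540 and 690 nm, median OD of three wells. CC50 is the concentration that lowers OD540 of the mock-infected control by 50%.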

[2] = Antiviral activity against HIV2 ROD infected in human MT4 cells assessed as protection against virus-induced cytopathic effect after 5 days MTT assay; format: functional, cell-based, Human immunodeficiency virus type 2 (ISOLATE ROD); details: Human immunodeficiency virus 2, MT4, 120 h
In short: (§1)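 HIV-1 strain IIIB and HIV-2 strain ROD in MT-4 cells, MTT-based. Test compounds in serial five-fold dilutions, in triplicate wells run alongside mock-infected cells, with untreated infected and mock controls. MT-4 cells resuspended at 6 × 10^5 cells/mL. Absorbance read at 540 and 690 nm, median OD of three wells. EC50 is the 50% effective concentration.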

[3] = Selectivity index, ratio of CC50 for human MT4 cells to EC50 for HIV1 3B; format: toxicity, cell-based; details: read-out: Ratio CC50/EC50
In short: (§2)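 HIV-1 IIIB and HIV-2 ROD tested in MT-4 cells by MTT. Serial fivefold dilutions of compound added to triplicate mock- and virus-infected wells. MT-4 cells at 6 × 10^5 cells/mL. Absorbance read at 540/690 nm; median OD of three wells used. CC50 is the concentration reducing mock-infected OD540 by 50%. […]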

[4] = tested on: Human immunodeficiency virus 1; test: Antiviral activity against HIV1 3B infected in human MT4 cells assessed as protection against virus-induced cytopathic effect after 5 days MTT assay; format: functional, cell-based; details: Human immunodeficiency virus 1, 3B, MT4, 120 h; in short: as §1
[5] = Selectivity index, ratio of CC50 for human MT4 cells to EC50 for HIV2 ROD; format: toxicity, cell-based; details: read-out: Ratio CC50/EC50; in short: as §2
[6] = Cytotoxicity against human K562 cells assessed as decrease in cell proliferation after 72 hrs by XTT assay; details: K562, 72 h

Q: Which CC50 at 120 h [1] does the source give for `Cc1ccc(C(C)C)c(OCc2n[nH]c(=S)n2Cc2ccccc2)c1` here?
A: 13.1 µg/mL (≈ 37 µM)

Q: And the EC50 [2]?
A: > 13.1 µg/mL

Q: What about the selectivity ratio [3] of the same molecule?
A: < 1

Q: And the EC50 [4]?
A: > 13.1 µg/mL

Q: And the selectivity ratio [5]?
A: < 1

Q: Which CC50 at 120 h [1] does the source give for `Cc1ccc(C(C)C)c(OCc2nnc(SCC(=O)Nc3ccc([N+](=O)[O-])cc3)n2Cc2ccccc2)c1` here?
A: 11.2 µg/mL (≈ 21 µM)

Q: What about the EC50 [2] of the same molecule?
A: > 11.2 µg/mL

Q: And the selectivity ratio [3]?
A: < 1

Q: And the EC50 [4]?
A: > 11.2 µg/mL

Q: And the selectivity ratio [5]?
A: < 1

Q: Which CC50 at 120 h [1] does the source give for `CC(=O)Nc1ccc(OCc2nnc(SCC(=O)Nc3ccc(Cl)cc3)n2Cc2ccccc2)cc1` here?
A: 14 µg/mL (≈ 26.8 µM)

Q: What about the EC50 [2] of the same molecule?
A: > 14 µg/mL

Q: What about the selectivity ratio [3] of the same molecule?
A: < 1

Q: What about the EC50 [4] of the same molecule?
A: > 14 µg/mL

Q: What about the selectivity ratio [5] of the same molecule?
A: < 1

Q: Which results are given for `CCOC(=O)c1ccc(NC(=O)CSc2nnc(COc3ccc(NC(C)=O)cc3)n2Cc2ccccc2)cc1`?
A: CC50 at 120 h [1]: 91.1 µg/mL (≈ 163 µM); EC50 [2]: > 91.1 µg/mL; selectivity ratio [3]: < 1; EC50 [4]: > 91.1 µg/mL; selectivity ratio [5]: < 1

Q: With `Cc1ccc(C(C)C)c(OCc2nnc(SCC(=O)Nc3ccc(Br)cc3)n2Cc2ccccc2)c1` as the molecule, how does the CC50 at 120 h [1] read?
A: 66.7 µg/mL (≈ 118 µM)

Q: And the EC50 [2]?
A: > 66.7 µg/mL

Q: And the selectivity ratio [3]?
A: < 1

Q: And the EC50 [4]?
A: > 66.7 µg/mL

Q: And the selectivity ratio [5]?
A: < 1

Q: Which results are given for `CCOC(=O)c1ccc(NC(=O)CSc2nnc(COc3cc(C)ccc3C(C)C)n2Cc2ccccc2)cc1`?
A: CC50 at 120 h [1]: 19.8 µg/mL (≈ 35.5 µM); EC50 [2]: > 19.8 µg/mL; selectivity ratio [3]: < 1; EC50 [4]: > 19.8 µg/mL; selectivity ratio [5]: < 1

Q: What does the source list for `CC(=O)Nc1ccc(OCc2nnc(SCC(=O)Nc3ccc(S(N)(=O)=O)cc3)n2Cc2ccccc2)cc1`?
A: CC50 at 120 h [1]: > 125 µg/mL; EC50 [2]: > 125 µg/mL; selectivity ratio [3]: 1; EC50 [4]: > 125 µg/mL; selectivity ratio [5]: 1

Q: Which results are given for `NS(=O)(=O)c1ccc(NC(=O)CSc2nnc(COc3ccc4ccccc4c3)n2Cc2ccccc2)cc1`?
A: CC50 at 120 h [1]: 94.5 µg/mL (≈ 169 µM); EC50 [2]: > 94.4 µg/mL; selectivity ratio [3]: < 1; EC50 [4]: > 94.4 µg/mL; selectivity ratio [5]: < 1

Q: With `S=c1[nH]nc(COc2ccc3ccccc3c2)n1Cc1ccccc1` as the molecule, how does the CC50 at 120 h [1] read?
A: ≥ 85.8 µg/mL

Q: What about the EC50 [2] of the same molecule?
A: > 85.8 µg/mL

Q: And the selectivity ratio [3]?
A: ≤ 1

Q: And the EC50 [4]?
A: > 85.8 µg/mL

Q: What about the selectivity ratio [5] of the same molecule?
A: ≤ 1

Q: What does the source list for `CCOC(=O)c1ccc(NC(=O)CSc2nnc(COc3ccc4ccccc4c3)n2Cc2ccccc2)cc1`?
A: CC50 at 120 h [1]: ≥ 90.7 µg/mL; EC50 [2]: > 90.7 µg/mL; selectivity ratio [3]: ≤ 1; EC50 [4]: > 90.7 µg/mL; selectivity ratio [5]: ≤ 1

Q: With `CC(=O)Nc1ccc(OCC(=O)NNC(=S)NCc2ccccc2)cc1` as the molecule, how does the CC50 at 120 h [1] read?
A: 83.5 µg/mL (≈ 224 µM)

Q: And the EC50 [2]?
A: > 83.5 µg/mL

Q: What about the selectivity ratio [3] of the same molecule?
A: < 1

Q: And the EC50 [4]?
A: > 83.5 µg/mL

Q: What about the selectivity ratio [5] of the same molecule?
A: < 1

Q: What does the source list for `Cc1ccnc2c1NC(=O)c1cccnc1N2C1CC1` [NEVIRAPINE]?
A: CC50 at 120 h [1]: > 4 µg/mL; EC50 [2]: > 4 µg/mL; selectivity ratio [3]: > 80; selectivity ratio [5]: < 1

Q: For `O=c1[nH]cnc2c1ncn2[C@H]1CC[C@@H](CO)O1` [DIDANOSINE], which CC50 at 120 h [1] is on record?
A: > 50 µg/mL

Q: What about the EC50 [2] of the same molecule?
A: 3.78 µg/mL (≈ 16 µM)

Q: And the selectivity ratio [3]?
A: > 24

Q: And the EC50 [4]?
A: 2.09 µg/mL (≈ 8.85 µM)

Q: What about the selectivity ratio [5] of the same molecule?
A: > 13

Q: Which results are given for `CC(=O)Nc1ccc(OCc2n[nH]c(=S)n2Cc2ccccc2)cc1`?
A: CC50 at 120 h [1]: 79 µg/mL (≈ 223 µM); EC50 [2]: > 79 µg/mL; selectivity ratio [3]: < 1; EC50 [4]: > 79 µg/mL; selectivity ratio [5]: < 1

Q: Which results are given for `Cc1cn([C@H]2C[C@H](N=[N+]=[N-])[C@@H](CO)O2)c(=O)[nH]c1=O` [ZIDOVUDINE]?
A: CC50 at 120 h [1]: > 25 µg/mL; EC50 [2]: 0.00094 µg/mL (≈ 0.00352 µM); selectivity ratio [3]: > 11600; EC50 [4]: 0.0022 µg/mL (≈ 0.00823 µM); selectivity ratio [5]: > 26700

Q: For `Cc1ccc(NC(=O)c2ccc(CN3CCN(C)CC3)cc2)cc1Nc1nccc(-c2cccnc2)n1` [IMATINIB], which IC50 [6] is on record?
A: 310 nM

Q: For `Nc1ccn([C@H]2CC[C@@H](CO)O2)c(=O)n1` [ZALCITABINE], which CC50 at 120 h [1] is on record?
A: > 20 µg/mL

Q: And the EC50 [2]?
A: 0.19 µg/mL (≈ 0.9 µM)

Q: What about the selectivity ratio [3] of the same molecule?
A: > 127

Q: What about the selectivity ratio [5] of the same molecule?
A: > 108

Q: Which CC50 at 120 h [1] does the source give for `O=C(COc1ccc2ccccc2c1)NNC(=S)NCc1ccccc1` here?
A: ≥ 61.4 µg/mL

Q: And the EC50 [2]?
A: > 61.4 µg/mL

Q: And the selectivity ratio [3]?
A: ≤ 1

Q: What about the EC50 [4] of the same molecule?
A: > 61.4 µg/mL

Q: What about the selectivity ratio [5] of the same molecule?
A: ≤ 1

Q: Which CC50 at 120 h [1] does the source give for `CC(=O)Nc1ccc(OCc2nnc(SCC(=O)Nc3ccc([N+](=O)[O-])cc3)n2Cc2ccccc2)cc1` here?
A: 105 µg/mL (≈ 197 µM)

Q: And the EC50 [2]?
A: > 105 µg/mL

Q: What about the selectivity ratio [3] of the same molecule?
A: < 1

Q: And the EC50 [4]?
A: > 105 µg/mL

Q: And the selectivity ratio [5]?
A: < 1

Q: Which CC50 at 120 h [1] does the source give for `O=C(CSc1nnc(COc2ccc3ccccc3c2)n1Cc1ccccc1)Nc1ccc([N+](=O)[O-])cc1` here?
A: ≥ 116 µg/mL

Q: What about the EC50 [2] of the same molecule?
A: > 116 µg/mL

Q: What about the selectivity ratio [3] of the same molecule?
A: ≤ 1

Q: And the EC50 [4]?
A: > 116 µg/mL

Q: What about the selectivity ratio [5] of the same molecule?
A: ≤ 1

Q: What does the source list for `O=C(CSc1nnc(COc2ccc3ccccc3c2)n1Cc1ccccc1)Nc1ccc(Br)cc1`?
A: CC50 at 120 h [1]: 58 µg/mL (≈ 104 µM); EC50 [2]: > 58 µg/mL; selectivity ratio [3]: < 1; EC50 [4]: > 58 µg/mL; selectivity ratio [5]: < 1

Q: Which CC50 at 120 h [1] does the source give for `O=C(CSc1nnc(COc2ccc3ccccc3c2)n1Cc1ccccc1)Nc1ccc(Cl)cc1` here?
A: ≥ 4.93 µg/mL

Q: And the EC50 [2]?
A: > 4.93 µg/mL

Q: What about the selectivity ratio [3] of the same molecule?
A: ≤ 1

Q: And the EC50 [4]?
A: > 4.93 µg/mL

Q: What about the selectivity ratio [5] of the same molecule?
A: ≤ 1

Q: With `Cc1ccc(C(C)C)c(OCC(=O)NNC(=S)NCc2ccccc2)c1` as the molecule, how does the CC50 at 120 h [1] read?
A: 12.6 µg/mL (≈ 34 µM)

Q: What about the EC50 [2] of the same molecule?
A: > 12.6 µg/mL

Q: And the selectivity ratio [3]?
A: < 1

Q: And the EC50 [4]?
A: > 12.6 µg/mL

Q: And the selectivity ratio [5]?
A: < 1
